For the first data set, the target named is T1, Cytochrome P450 26A1 (Homo sapiens, UniProt O43174).
T1 sequence (O43174 whole entry): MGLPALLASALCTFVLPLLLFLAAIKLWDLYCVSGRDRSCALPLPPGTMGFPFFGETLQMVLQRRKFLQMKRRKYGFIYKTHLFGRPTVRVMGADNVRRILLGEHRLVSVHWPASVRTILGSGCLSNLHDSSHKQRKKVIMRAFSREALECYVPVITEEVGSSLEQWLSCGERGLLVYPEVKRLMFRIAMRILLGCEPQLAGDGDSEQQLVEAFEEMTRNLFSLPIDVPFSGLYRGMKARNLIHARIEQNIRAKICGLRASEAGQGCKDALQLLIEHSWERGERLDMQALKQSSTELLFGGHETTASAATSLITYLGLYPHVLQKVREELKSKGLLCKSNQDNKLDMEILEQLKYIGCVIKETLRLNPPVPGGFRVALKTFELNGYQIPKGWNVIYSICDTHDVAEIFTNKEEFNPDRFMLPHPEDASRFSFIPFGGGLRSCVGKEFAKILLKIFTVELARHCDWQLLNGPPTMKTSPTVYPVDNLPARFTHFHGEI
The experiment in a line: Inhibition of CYP26A1 in ATRA-induced human HL60 cell microsomes incubated for 30 mins in dark condition with NADPH and ATRA by HPLC method. Format: cell-based, HL-60.
Conditions: not given
Cytochrome P450 3A4, sequence (P08684 whole entry): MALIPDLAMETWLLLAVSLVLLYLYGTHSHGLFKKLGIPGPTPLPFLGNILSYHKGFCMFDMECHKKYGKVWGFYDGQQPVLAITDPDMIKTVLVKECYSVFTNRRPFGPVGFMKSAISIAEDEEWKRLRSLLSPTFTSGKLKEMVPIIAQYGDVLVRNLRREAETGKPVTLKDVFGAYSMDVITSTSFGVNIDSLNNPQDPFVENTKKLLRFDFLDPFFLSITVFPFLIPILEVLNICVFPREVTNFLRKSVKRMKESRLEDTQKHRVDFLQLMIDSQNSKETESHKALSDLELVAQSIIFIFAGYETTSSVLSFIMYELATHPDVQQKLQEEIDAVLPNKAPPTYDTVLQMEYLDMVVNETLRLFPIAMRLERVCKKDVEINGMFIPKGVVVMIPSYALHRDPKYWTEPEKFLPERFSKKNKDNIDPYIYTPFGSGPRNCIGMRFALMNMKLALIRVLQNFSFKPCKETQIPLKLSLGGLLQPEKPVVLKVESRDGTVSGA
For `CCCOC(=O)C(Cn1ccnc1)NC(=O)c1c(C)nn(-c2ccccc2)c1Cl` (stereo not given), inhibition was half-maximal at 620 nM (IC50).
As to `Cc1nn(-c2ccccc2)c(Cl)c1C(=O)NC(Cn1ccnc1)C(=O)OC(C)C` (stereo not given), the IC50 – broadly, the concentration that inhibits the measured activity by half – was found to be 460 nM. This IC50 and that of the compound before are within 1.5-fold of each other.
On the same count and under the same terms, for `Cc1nn(-c2ccccc2)c(Cl)c1C(=O)NC(Cn1ccnc1)C(=O)OCC(C)C` (stereo not given) the value was 1020 nM; for `COC(=O)C(Cn1ccnc1)NC(=O)c1nc2ccccc2s1` (stereo not given), 410 nM; for `CCOC(=O)C(Cn1ccnc1)NC(=O)c1nc2ccccc2s1` (stereo not given), 740 nM.
On the same count and under the same terms, the same measure for `CCCOC(=O)C(Cn1ccnc1)NC(=O)c1nc2ccccc2s1` (stereo not given): 840 nM; for `CC(C)OC(=O)C(Cn1ccnc1)NC(=O)c1nc2ccccc2s1` (stereo not given): 630 nM.
In the case of `CC(C)COC(=O)C(Cn1ccnc1)NC(=O)c1nc2ccccc2s1` (stereo not given), the IC50 was found to be 1110 nM.

The subject of another data set is HL-60. The experiment in a line: Growth inhibition of human HL60 cells at 0.1 uM incubated for 48 hrs by MTT assay. In kind it is functional. Particulars: HL-60, 48 h, read-out: GI. An outline of the steps:
(§1)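 HL-60 cells plated at 1–104 cells/well (so in the source) and held 24 h at 37 °C, then exposed 48 h to inhibitor at 10 µM and/or ATRA at 0.1 µM. MTT (2 mg/mL) was added for 4 h at 37 °C, the supernatant was discarded, formazan was dissolved in DMSO and absorbance read at 570 nm. Percent growth inhibition reported.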
(In general: Tetrazolium dyes change colour on reduction, which living cells bring about.)
For the compound `CC1=C(/C=C/C(C)=C/C=C/C(C)=C/C(=O)O)C(C)(C)CCC1` [TRETINOIN], the inhibition of growth at 0.1 µM came to 21.8%.

The subject of the next data set is HL-60. The experiment in a line: Growth inhibition of human HL60 cells at 10 uM incubated for 48 hrs by MTT assay. In kind it is functional. To be noted: HL-60, 48 h, read-out: GI. The method, boiled down: as §1
In the case of `CCCOC(=O)C(Cn1ccnc1)NC(=O)c1c(C)nn(-c2ccccc2)c1Cl` (stereo not given), the inhibition of growth at 10 µM was determined as 6.59%.
The same measure, in the same setting: for `Cc1nn(-c2ccccc2)c(Cl)c1C(=O)NC(Cn1ccnc1)C(=O)OC(C)C` (stereo not given) the value was 4.98%; for `Cc1nn(-c2ccccc2)c(Cl)c1C(=O)NC(Cn1ccnc1)C(=O)OCC(C)C` (stereo not given), 8.24%.
Still for that read-out and setting: for `COC(=O)C(Cn1ccnc1)NC(=O)c1nc2ccccc2s1` (stereo not given) the value was 8.64%; for `CCOC(=O)C(Cn1ccnc1)NC(=O)c1nc2ccccc2s1` (stereo not given), 6.66%.
Consider `CCCOC(=O)C(Cn1ccnc1)NC(=O)c1nc2ccccc2s1` (stereo not given), for which the inhibition of growth at 10 µM was 7.64%.
Still for that read-out and setting: the same measure for `CC(C)OC(=O)C(Cn1ccnc1)NC(=O)c1nc2ccccc2s1` (stereo not given): 5.04%; for `CC(C)COC(=O)C(Cn1ccnc1)NC(=O)c1nc2ccccc2s1` (stereo not given): 9.49%.
Take `Clc1cccc(C(c2ccc3[nH]cnc3c2)n2ccnc2)c1` (stereo not given) [LIAROZOLE]: the inhibition of growth at 10 µM worked out at 16.4%.

A further data set relates to HL-60. The experiment in a line: Growth inhibition of human HL60 cells at 10 uM incubated for 48 hrs in presence of 0.1 uM ATRA by MTT assay. In kind it is functional.
Conditions: not given
The method, boiled down: as §1
Take `CCCOC(=O)C(Cn1ccnc1)NC(=O)c1c(C)nn(-c2ccccc2)c1Cl` (stereo not given): the “growth inhibition (GI)” value amounted to 45.58%.
`Cc1nn(-c2ccccc2)c(Cl)c1C(=O)NC(Cn1ccnc1)C(=O)OC(C)C` (stereo not given): the “growth inhibition (GI)” value is 44.79%.
On the same count and under the same terms, the same measure for `Cc1nn(-c2ccccc2)c(Cl)c1C(=O)NC(Cn1ccnc1)C(=O)OCC(C)C` (stereo not given): 43.54%; for `COC(=O)C(Cn1ccnc1)NC(=O)c1nc2ccccc2s1` (stereo not given): 50.36%.
Still for that read-out and setting: for `CCOC(=O)C(Cn1ccnc1)NC(=O)c1nc2ccccc2s1` (stereo not given) the value was 45.4%.
On the same count and under the same terms, the same measure for `CCCOC(=O)C(Cn1ccnc1)NC(=O)c1nc2ccccc2s1` (stereo not given): 47.83%; for `CC(C)OC(=O)C(Cn1ccnc1)NC(=O)c1nc2ccccc2s1` (stereo not given): 46.36%.
Consider `CC(C)COC(=O)C(Cn1ccnc1)NC(=O)c1nc2ccccc2s1` (stereo not given), for which the “growth inhibition (GI)” value was 43.33%.
On the same count and under the same terms, for `Clc1cccc(C(c2ccc3[nH]cnc3c2)n2ccnc2)c1` (stereo not given) [LIAROZOLE] the value was 48.37%.

In the next data set the test system is HL-60. In words: Induction of cell differentiation in human HL60 cells at 0.1 uM incubated for 72 hrs by NBT dye based assay. Format: functional.
Conditions: not given
In the case of `CC1=C(/C=C/C(C)=C/C=C/C(C)=C/C(=O)O)C(C)(C)CCC1` [TRETINOIN], the Activity came out at 28.04%.

For another data set, the system named is HL-60. The experiment in a line: Induction of cell differentiation in human HL60 cells at 10 uM incubated for 72 hrs by NBT dye based assay. In kind it is functional.
Conditions: not given
Compound `CCCOC(=O)C(Cn1ccnc1)NC(=O)c1c(C)nn(-c2ccccc2)c1Cl` (stereo not given) displayed an Activity of 0%.
On the same count and under the same terms, for `Cc1nn(-c2ccccc2)c(Cl)c1C(=O)NC(Cn1ccnc1)C(=O)OC(C)C` (stereo not given) the value was 0%.
Still for that read-out and setting: the same measure for `Cc1nn(-c2ccccc2)c(Cl)c1C(=O)NC(Cn1ccnc1)C(=O)OCC(C)C` (stereo not given): 0%.
The same measure, in the same setting: the same measure for `COC(=O)C(Cn1ccnc1)NC(=O)c1nc2ccccc2s1` (stereo not given): 0%.
`CCOC(=O)C(Cn1ccnc1)NC(=O)c1nc2ccccc2s1` (stereo not given): the Activity was 0%.
On the same count and under the same terms, for `CCCOC(=O)C(Cn1ccnc1)NC(=O)c1nc2ccccc2s1` (stereo not given) the value was 0%; for `CC(C)OC(=O)C(Cn1ccnc1)NC(=O)c1nc2ccccc2s1` (stereo not given), 0%.
Still for that read-out and setting: the same measure for `CC(C)COC(=O)C(Cn1ccnc1)NC(=O)c1nc2ccccc2s1` (stereo not given): 0%; for `Clc1cccc(C(c2ccc3[nH]cnc3c2)n2ccnc2)c1` (stereo not given) [LIAROZOLE]: 0%.

A further data set concerns HL-60. The experiment in a line: Induction of cell differentiation in human HL60 cells at 10 uM incubated for 72 hrs in presence of 0.1 uM ATRA by NBT dye based assay. In kind it is functional.
Conditions: not given
Take `CCCOC(=O)C(Cn1ccnc1)NC(=O)c1c(C)nn(-c2ccccc2)c1Cl` (stereo not given): the Activity was determined as 43.83%.
The same measure, in the same setting: for `Cc1nn(-c2ccccc2)c(Cl)c1C(=O)NC(Cn1ccnc1)C(=O)OC(C)C` (stereo not given) the value was 51.85%.
The same measure, in the same setting: the same measure for `Cc1nn(-c2ccccc2)c(Cl)c1C(=O)NC(Cn1ccnc1)C(=O)OCC(C)C` (stereo not given): 40.79%; for `COC(=O)C(Cn1ccnc1)NC(=O)c1nc2ccccc2s1` (stereo not given): 49.11%; for `CCOC(=O)C(Cn1ccnc1)NC(=O)c1nc2ccccc2s1` (stereo not given): 48.31%.
On the same count and under the same terms, for `CCCOC(=O)C(Cn1ccnc1)NC(=O)c1nc2ccccc2s1` (stereo not given) the value was 42.62%; for `CC(C)OC(=O)C(Cn1ccnc1)NC(=O)c1nc2ccccc2s1` (stereo not given), 50.85%.
For the compound `CC(C)COC(=O)C(Cn1ccnc1)NC(=O)c1nc2ccccc2s1` (stereo not given), the Activity amounted to 38.62%.
For `Clc1cccc(C(c2ccc3[nH]cnc3c2)n2ccnc2)c1` (stereo not given) [LIAROZOLE], the Activity is given as 45.55%.

Another data set concerns the target Cytochrome P450 3A4 (Homo sapiens, UniProt P08684). In words: Inhibition of CYP3A4 (unknown origin) incubated for 45 mins using NADPH by fluorescence assay. In kind it is ADME.
Conditions: not given
For the compound `Cc1nn(-c2ccccc2)c(Cl)c1C(=O)NC(Cn1ccnc1)C(=O)OC(C)C` (stereo not given), it took 4920 nM to reach half-maximal inhibition (IC50).

A further data set deals with Cytochrome P450 2D6 (Homo sapiens, UniProt P10635). In words: Inhibition of CYP2D6 (unknown origin) incubated for 45 mins using NADPH and ATRA by HPLC assay. In kind it is ADME.
Cytochrome P450 2D6, sequence (P10635 whole entry): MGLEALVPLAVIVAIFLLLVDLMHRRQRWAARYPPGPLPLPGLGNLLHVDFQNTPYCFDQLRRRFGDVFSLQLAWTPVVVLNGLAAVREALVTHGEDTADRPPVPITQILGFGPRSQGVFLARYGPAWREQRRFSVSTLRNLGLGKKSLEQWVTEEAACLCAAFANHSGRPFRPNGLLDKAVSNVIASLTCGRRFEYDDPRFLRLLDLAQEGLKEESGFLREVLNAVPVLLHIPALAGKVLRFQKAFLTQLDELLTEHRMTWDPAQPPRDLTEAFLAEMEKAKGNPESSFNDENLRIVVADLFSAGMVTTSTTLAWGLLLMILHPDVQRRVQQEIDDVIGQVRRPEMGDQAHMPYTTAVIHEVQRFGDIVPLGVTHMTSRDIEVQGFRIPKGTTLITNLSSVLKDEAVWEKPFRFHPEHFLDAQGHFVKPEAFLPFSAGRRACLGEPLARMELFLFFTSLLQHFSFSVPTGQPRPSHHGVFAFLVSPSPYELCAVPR
Conditions: not given
Consider `Cc1nn(-c2ccccc2)c(Cl)c1C(=O)NC(Cn1ccnc1)C(=O)OC(C)C` (stereo not given), for which the IC50 worked out at 9640 nM.
Same read-out and setting: the same measure for `Clc1cccc(C(c2ccc3[nH]cnc3c2)n2ccnc2)c1` (stereo not given) [LIAROZOLE]: 4760 nM.

System in another data set: not listed separately
In words: Selectivity index, ratio of IC50 for CYP3A4 (unknown origin) to IC50 for CYP26A1 in ATRA-induced human HL60 cell microsomes. Also noted: species or system HL-60.
Conditions: not given
`Cc1nn(-c2ccccc2)c(Cl)c1C(=O)NC(Cn1ccnc1)C(=O)OC(C)C` (stereo not given): the “Ratio IC50” value was 11.

System in another data set: not listed separately
The experiment in a line: Selectivity index, ratio of IC50 for CYP2D6 (unknown origin) to IC50 for CYP26A1 in ATRA-induced human HL60 cell microsomes. Also noted: species or system HL-60.
Conditions: not given
Regarding `Cc1nn(-c2ccccc2)c(Cl)c1C(=O)NC(Cn1ccnc1)C(=O)OC(C)C` (stereo not given), the Ratio IC50 amounted to 21.

Another data set has as its target T1, Cytochrome P450 26A1. The experiment in a line: Inhibition of CYP26A1-mediated ATRA metabolism in human HL60 cells assessed as ATRA level at 5 uM incubated for 24 hrs by HPLC method (reference value: 7.19 uM). To be noted: hl-60, 24 h. In kind it is cell-based.
For the compound `Cc1nn(-c2ccccc2)c(Cl)c1C(=O)NC(Cn1ccnc1)C(=O)OC(C)C` (stereo not given), the Activity turned out to be 9.22 µM.

The next data set has as its target T1, Cytochrome P450 26A1. In words: Inhibition of CYP26A1-mediated ATRA metabolism in human HL60 cells assessed as ATRA level at 5 uM incubated for 48 hrs by HPLC method (reference value: 4.95 uM). Format: cell-based. Particulars: hl-60, 48 h.
As for `Cc1nn(-c2ccccc2)c(Cl)c1C(=O)NC(Cn1ccnc1)C(=O)OC(C)C` (stereo not given), the Activity turned out to be 7.87 µM.

Another data set deals with T1, Cytochrome P450 26A1. In words: Inhibition of CYP26A1-mediated ATRA metabolism in human HL60 cells assessed as ATRA level at 5 uM incubated for 72 hrs by HPLC method (reference value: 3.6 uM). In kind it is cell-based. To be noted: hl-60, 72 h.
As to `Cc1nn(-c2ccccc2)c(Cl)c1C(=O)NC(Cn1ccnc1)C(=O)OC(C)C` (stereo not given), the Activity is 6.06 µM.

For the next data set, the target named is T1, Cytochrome P450 26A1. The experiment in a line: Inhibition of CYP26A1-mediated ATRA metabolism in human HL60 cells assessed as ATRA level at 5 uM incubated for 96 hrs by HPLC method (reference value: 1.21 uM). In kind it is cell-based. To be noted: hl-60, 96 h.
Regarding `Cc1nn(-c2ccccc2)c(Cl)c1C(=O)NC(Cn1ccnc1)C(=O)OC(C)C` (stereo not given), the Activity is 4.41 µM.

(Values after ChEMBL document CHEMBL3616427, “Design, synthesis, and biological evaluation of amide imidazole derivatives as novel metabolic enzyme CYP26A1 inhibitors” (Bioorg Med Chem, 2015).)
